Experimental data reported in ChEMBL document CHEMBL3992537, “Design, Synthesis, and Biological Evaluation of Small, High-Affinity Siglec-7 Ligands: Toward Novel Inhibitors of Cancer Immune Evasion” (J Med Chem, 2017).
pIC50, pKd: −log10 of the molar value. Calls of active or inactive are those of the source. The calls are words filed in the database; no cut-off is given here.

Tests used:
[1] = target: T1, Sialic acid-binding Ig-like lectin 7 (Homo sapiens, UniProt Q9Y286); assay: Binding affinity to human IgG1-fused Siglec-7-Fc assessed as inhibition of Siglec-7-Fc binding to RBC preincubated for 10 mins followed by RBC addition measured after 20 mins by FACS analysis relative to sodium (4S,5R,6R)-5-acetamido-4-hydroxy-2-methoxy-6-((1R,2R)-1,2,3 trihydroxypropyl)tetrahydro-2H-pyran-2-carboxylate
Outline: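 RBC flow-cytometry competition as above: Siglec-7-Fc 0.2 μg/mL with ligand 10 min at RT, then RBCs 20 min on ice, detected by anti-Fc-biotin/streptavidin-PE MFI. The reference ligand α-Me Neu5Ac is run in the same test. Relative inhibitory potency is calculated intra-test against it to offset inter-test variation from fresh RBCs.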

[2] = target: T1, Sialic acid-binding Ig-like lectin 7; assay: Ratio of 3'sialyllactose Kd to relative inhibitory potency of test compound for human IgG1-fused Siglec-7-Fc by ELISA
Outline: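 The Kd value is extrapolated by dividing the known Kd of 3′sialyllactose by the ELISA relative inhibitory potency. The ELISA uses plate-bound 6′sialyl-LacNAc-polyacrylamide with AP-precomplexed Siglec-7-Fc, 2.5 h at 37 °C, read at 405 nm.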

[3] = target: T1, Sialic acid-binding Ig-like lectin 7; assay: Binding affinity to human IgG1-fused Siglec-7-Fc measured after 2.5 hrs by ELISA relative to 3'sialyllactose
Outline: (§1)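 Streptavidin-coated plates carry 4 μg/mL biotinylated 6′sialyl-N-acetyllactosamine-polyacrylamide and are BSA-blocked. Ligand 10-fold dilutions (1 mM to 1 × 10⁻⁵ mM, PBS) and hSiglec7-Fc precomplexed with AP anti-human IgG are added for 2.5 h at 37 °C. Plates are developed with p-nitrophenyl phosphate (pH 9.8) and read at 405 nm for IC50. 3′- and 6′-sialyllactose serve as references for relative potency.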

[4] = target: T1, Sialic acid-binding Ig-like lectin 7; assay: Binding affinity to human IgG1-fused Siglec-7-Fc measured after 2.5 hrs by ELISA; outline: as §1
[5] = target: T1, Sialic acid-binding Ig-like lectin 7; assay: Binding affinity to human IgG1-fused Siglec-7-Fc assessed as inhibition of Siglec-7-Fc binding to RBC preincubated for 10 mins followed by RBC addition measured after 20 mins by FACS analysis
Outline: (§2)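 Siglec-7-Fc (human IgG1 fusion), 0.2 μg/mL, premixed 10 min at RT in PBS with inhibitor dilution series. The mix is then added to pelleted freshly isolated human RBCs (0.1% suspension) for 20 min on ice. Bound Fc is detected with biotin goat anti-human Fc (10 μg/mL) and streptavidin-PE, then formaldehyde-fixed and read by flow cytometry. % inhibition is from MFI, with unstained RBCs as 100% and no inhibitor as 0%. IC50 derived.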

[6] = target: T1, Sialic acid-binding Ig-like lectin 7; assay: Binding affinity to human IgG1-fused Siglec-7-Fc; outline: as §2
K562 = assay: Cytotoxicity against human K562 cells assessed as viable cells; assay type: cell-based
[7] = target: Sialic acid-binding Ig-like lectin 9 (Homo sapiens) (UniProt Q9Y336); assay: Binding affinity to human IgG1-fused Siglec-9-Fc assessed as inhibition of Siglec-9-Fc binding to K562 cells preincubated for 10 mins followed by K562 cell addition measured after 20 mins by FACS analysis
Outline: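 Human IgG1-fused Siglec-9-Fc is preincubated with inhibitor dilutions, then co-incubated with K562 cells instead of RBCs. Later steps follow the RBC assay: anti-Fc-biotin and streptavidin-PE detection, fixation, and flow cytometry. Inhibition is calculated from MFI as for RBCs. At least three independent experiments.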

[8] = Cytotoxicity against human MEL1106 cells assessed as viable cells; assay type: cell-based
[9] = Cytotoxicity against human NK cells assessed as viable cells up to 10 mM; assay type: cell-based; settings: nk cell
Outline: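 Human NK cells are isolated by negative selection from PBMCs and prestimulated 24 h with 100 IU/mL IL-2. They are then incubated 24 h with the Siglec-7 inhibitor at concentrations up to 10 mM. Viability is assessed by live–dead staining and flow cytometry.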

T1 sequence (Q9Y286 whole entry, the tested form may be a part): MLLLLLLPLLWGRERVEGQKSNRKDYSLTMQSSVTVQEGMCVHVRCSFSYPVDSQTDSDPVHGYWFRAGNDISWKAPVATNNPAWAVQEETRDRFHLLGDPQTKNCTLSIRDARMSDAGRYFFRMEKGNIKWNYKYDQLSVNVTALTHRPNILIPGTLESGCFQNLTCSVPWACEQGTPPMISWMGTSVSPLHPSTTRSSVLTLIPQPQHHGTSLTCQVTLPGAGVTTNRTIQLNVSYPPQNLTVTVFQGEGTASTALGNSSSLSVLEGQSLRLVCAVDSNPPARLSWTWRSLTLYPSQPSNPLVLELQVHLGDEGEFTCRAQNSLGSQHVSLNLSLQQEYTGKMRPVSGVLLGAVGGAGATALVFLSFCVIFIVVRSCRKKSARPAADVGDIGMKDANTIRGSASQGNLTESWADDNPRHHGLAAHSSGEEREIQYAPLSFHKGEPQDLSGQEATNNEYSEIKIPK
Chain of Sialic acid-binding Ig-like lectin 9 (Homo sapiens) (Q9Y336 whole entry, the tested form may be a part): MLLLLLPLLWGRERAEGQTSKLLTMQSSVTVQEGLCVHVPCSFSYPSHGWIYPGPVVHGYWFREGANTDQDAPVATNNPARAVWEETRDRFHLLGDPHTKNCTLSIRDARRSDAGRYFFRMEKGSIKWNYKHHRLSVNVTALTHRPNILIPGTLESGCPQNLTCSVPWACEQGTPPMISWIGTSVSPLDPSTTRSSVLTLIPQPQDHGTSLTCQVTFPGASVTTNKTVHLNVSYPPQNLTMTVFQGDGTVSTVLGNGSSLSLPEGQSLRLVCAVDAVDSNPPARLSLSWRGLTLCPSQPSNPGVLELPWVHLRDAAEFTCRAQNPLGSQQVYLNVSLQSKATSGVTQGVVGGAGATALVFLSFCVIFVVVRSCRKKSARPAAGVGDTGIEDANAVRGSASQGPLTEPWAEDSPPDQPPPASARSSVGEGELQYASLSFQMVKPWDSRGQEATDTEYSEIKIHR

SMILES	fold change (FC) [1]	also measured
CC(=O)N[C@H]1[C@H]([C@H](O)[C@H](O)CNS(=O)(=O)c2ccccc2)O[C@@](OCCCn2cc(-c3ccc(-c4ccccc4)cc3)nn2)(C(=O)O)C[C@@H]1O	0.49	–
CC(=O)N[C@H]1[C@H]([C@H](O)[C@H](O)CNS(=O)(=O)C(F)(F)F)O[C@@](OCCCn2cc(-c3ccc(-c4ccccc4)cc3)nn2)(C(=O)O)C[C@@H]1O	0.41	–
CC(=O)N[C@H]1[C@H]([C@H](O)[C@@H](C)O)O[C@@](OCCCn2cc(-c3ccc(-c4ccccc4)cc3)nn2)(C(=O)O)C[C@@H]1O	0.15	–
CCS(=O)(=O)NC[C@@H](O)[C@@H](O)[C@@H]1O[C@@](OCCCn2cc(-c3ccc(-c4ccccc4)cc3)nn2)(C(=O)O)C[C@H](O)[C@H]1NC(C)=O	5210	Ratio [2]: 4.2; fold change (FC) [3]: 161; pIC50 [4]: 3.64; pIC50 [5]: 5.80
CC(=O)N[C@H]1[C@H]([C@H](O)[C@H](O)CNc2c(O)c(=O)c2=O)O[C@@](OCCCn2cc(-c3ccc(-c4ccccc4)cc3)nn2)(C(=O)O)C[C@@H]1O	0.28	–
CCCS(=O)(=O)NC[C@@H](O)[C@@H](O)[C@@H]1O[C@@](OCCCn2cc(-c3ccc(-c4ccccc4)cc3)nn2)(C(=O)O)C[C@H](O)[C@H]1NC(C)=O	0.33	–
CC(=O)N[C@H]1[C@H]([C@H](O)[C@H](O)CNS(=O)(=O)c2cccc3c(N(C)C)cccc23)O[C@@](OCCCn2cc(-c3ccc(-c4ccccc4)cc3)nn2)(C(=O)O)C[C@@H]1O	0.09	–
CC(=O)N[C@H]1[C@H]([C@H](O)[C@H](O)CN)O[C@@](OCCCn2cc(-c3ccc(-c4ccccc4)cc3)nn2)(C(=O)O)C[C@@H]1O	0.24	–
CC(=O)N[C@H]1[C@H]([C@H](O)[C@H](O)CNS(=O)(=O)NS(N)(=O)=O)O[C@@](OCCCn2cc(-c3ccc(-c4ccccc4)cc3)nn2)(C(=O)O)C[C@@H]1O	1	–
CC(=O)N[C@H]1[C@H]([C@H](O)[C@H](O)CNS(=O)(=O)O)O[C@@](OCCCn2cc(-c3ccc(-c4ccccc4)cc3)nn2)(C(=O)O)C[C@@H]1O	33	–
CCCNC[C@@H](O)[C@@H](O)[C@@H]1O[C@@](OCCCn2cc(-c3ccc(-c4ccccc4)cc3)nn2)(C(=O)O)C[C@H](O)[C@H]1NC(C)=O	< 0.5	–
CCCCS(=O)(=O)NC[C@@H](O)[C@@H](O)[C@@H]1O[C@@](OCCCn2cc(-c3ccc(-c4ccccc4)cc3)nn2)(C(=O)O)C[C@H](O)[C@H]1NC(C)=O	0.16	–
CC(=O)N[C@H]1[C@H]([C@H](O)[C@H](O)CNS(=O)(=O)Cc2ccccc2)O[C@@](OCCCn2cc(-c3ccc(-c4ccccc4)cc3)nn2)(C(=O)O)C[C@@H]1O	0.17	–
COC1(C(=O)O)C[C@H](O)[C@@H](NC(C)=O)[C@H]([C@H](O)[C@H](O)CO)O1 (some centres undefined)	–	pIC50 [5]: 2.09
CC(=O)N[C@H]1[C@H]([C@H](O)[C@H](O)CNCc2ccccc2)O[C@@](OCCCn2cc(-c3ccc(-c4ccccc4)cc3)nn2)(C(=O)O)C[C@@H]1O	< 0.5	–
CC(=O)N[C@H]1[C@H]([C@H](O)[C@H](O)CO)O[C@@](OC[C@H]2O[C@@H](O[C@H]3[C@H](O)[C@@H](O)[C@H](O)O[C@@H]3CO)[C@H](O)[C@@H](O)[C@H]2O)(C(=O)O)C[C@@H]1O	–	pKd [6]: 3.62; fold change (FC) [3]: 1.4; pIC50 [4]: 1.59
CC(=O)N[C@H]1[C@H]([C@H](O)[C@H](O)CNC(=O)C(=O)Nc2ccccc2)O[C@@](OCCCn2cc(-c3ccc(-c4ccccc4)cc3)nn2)(C(=O)O)C[C@@H]1O	6.8	–
CC(=O)N[C@H]1[C@H]([C@H](O)[C@H](O)CNS(N)(=O)=O)O[C@@](OCCCn2cc(-c3ccc(-c4ccccc4)cc3)nn2)(C(=O)O)C[C@@H]1O	0.45	–
CC(=O)N[C@H]1[C@H]([C@H](O)[C@H](O)CO)O[C@@](OCCCn2cc(-c3ccc(-c4ccccc4)cc3)nn2)(C(=O)O)C[C@@H]1O	152	pIC50 [5]: 4.28
CC(=O)N[C@H]1[C@H]([C@H](O)[C@H](O)CNC(=O)Cc2ccccc2)O[C@@](OCCCn2cc(-c3ccc(-c4ccccc4)cc3)nn2)(C(=O)O)C[C@@H]1O	0.6	–
CC(=O)N[C@H]1[C@H]([C@H](O)[C@H](O)CO)O[C@@](O[C@H]2[C@@H](O)[C@@H](CO)O[C@@H](O[C@H]3[C@H](O)[C@@H](O)[C@H](O)O[C@@H]3CO)[C@@H]2O)(C(=O)O)C[C@@H]1O	–	pKd [6]: 3.17; pIC50 [4]: 1.43
CC(=O)N[C@H]1[C@H]([C@H](O)[C@H](O)CNS(C)(=O)=O)O[C@@](OCCCn2cc(-c3ccc(-c4ccccc4)cc3)nn2)(C(=O)[O-])C[C@@H]1O.[Na+]	3120	Ratio [2]: 4.8; fold change (FC) [3]: 141; pIC50 [4]: 3.59; Activity (K562): Non-Toxic; inhibition [7]: Active; Activity [8]: Non-Toxic; Activity [9]: Non-Toxic; pIC50 [5]: 5.59
CC(=O)N[C@H]1[C@H]([C@H](O)[C@H](O)CNS(=O)(=O)NC(=O)OCc2ccccc2)O[C@@](OCCCn2cc(-c3ccc(-c4ccccc4)cc3)nn2)(C(=O)O)C[C@@H]1O	0.27	–
CC(=O)N[C@H]1[C@H]([C@H](O)[C@H](O)CS)O[C@@](OCCCn2cc(-c3ccc(-c4ccccc4)cc3)nn2)(C(=O)O)C[C@@H]1O	0.52	–

The next lines start with results.

fold change (FC) [1]	SMILES	also measured
< 1.5	COC1(C(=O)O)C[C@H](O)[C@@H](NC(C)=O)[C@H]([C@H](O)[C@H](O)CNC(=O)CC23CC4CC(CC(C4)C2)C3)O1 (some centres undefined)	–
10	COC1(C(=O)O)C[C@H](O)[C@@H](NC(C)=O)[C@H]([C@H](O)[C@H](O)CNC(=O)Cc2ccccc2)O1 (some centres undefined)	–
< 1	COC1(C(=O)O)C[C@H](O)[C@@H](NC(C)=O)[C@H]([C@H](O)[C@H](O)CNC(=O)Nc2ccccc2)O1 (some centres undefined)	–
< 1.5	COC1(C(=O)O)C[C@H](O)[C@@H](NC(C)=O)[C@H]([C@H](O)[C@H](O)CNC(=O)c2ccccc2)O1 (some centres undefined)	–
8.2	COC1(C(=O)O)C[C@H](O)[C@@H](NC(C)=O)[C@H]([C@H](O)[C@H](O)CNC(=O)Cc2ccc3ccccc3c2)O1 (some centres undefined)	–
3.6	CC(=O)N[C@H]1[C@H]([C@H](O)[C@H](O)CNC(=O)C(=O)O)O[C@@](OCCCn2cc(-c3ccc(-c4ccccc4)cc3)nn2)(C(=O)O)C[C@@H]1O	–
< 1.5	COC1(C(=O)O)C[C@H](O)[C@@H](NC(C)=O)[C@H]([C@H](O)[C@H](O)CNC(=O)Cc2cccc3ccccc23)O1 (some centres undefined)	–
4.1	COC1(C(=O)O)C[C@H](O)[C@@H](NC(C)=O)[C@H]([C@H](O)[C@H](O)CNC(=O)C(N)=O)O1 (some centres undefined)	–
< 1.5	COC1(C(=O)O)C[C@H](O)[C@@H](NC(C)=O)[C@H]([C@H](O)[C@H](O)CNC(=O)c2ccc(-c3ccccc3)cc2)O1 (some centres undefined)	–
0.73	CC(=O)NC[C@@H](O)[C@@H](O)[C@@H]1O[C@@](OCCCn2cc(-c3ccc(-c4ccccc4)cc3)nn2)(C(=O)O)C[C@H](O)[C@H]1NC(C)=O	–
58	COC1(C(=O)O)C[C@H](O)[C@@H](NC(C)=O)[C@H]([C@H](O)[C@H](O)CNC(=O)C(=O)Nc2ccccc2)O1 (some centres undefined)	–
< 1.5	COC1(C(=O)O)C[C@H](O)[C@@H](NC(C)=O)[C@H]([C@H](O)[C@H](O)CNC(=O)CC2CCCCC2)O1 (some centres undefined)	–
3.5	CC(=O)N[C@H]1[C@H]([C@H](O)[C@H](O)CNC(=O)C(N)=O)O[C@@](OCCCn2cc(-c3ccc(-c4ccccc4)cc3)nn2)(C(=O)O)C[C@@H]1O	–
4.5	COC1(C(=O)O)C[C@H](O)[C@@H](NC(C)=O)[C@H]([C@H](O)[C@H](O)CNC(=O)Cc2ccc(-c3ccccc3)cc2)O1 (some centres undefined)	–
